Results taken from ChEMBL document CHEMBL1149369, “Isolation, structure elucidation, total synthesis, and evaluation of new natural and synthetic ceramides on human SK-MEL-1 melanoma cells” (J Med Chem, 2006).
Activity calls are given as the source filed them. The calls are words filed in the database; no cut-off is given here.

What follows are compounds tested on SK-MEL-1 (assay: Apoptotic activity in human SK-MEL-1 cells measured as induction of DNA fragmentation).
Format: functional, cell-based
Outline: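 SK-MEL-1 cells incubated 6 h or 12 h with 10-30 µM ceramides or untreated. 4 × 10^5 cells lysed in 50 mM Tris-HCl pH 8.0, 10 mM EDTA, 0.5% SDS, RNase A (37 °C, 1 h), then proteinase K (50 °C, 2 h). Phenol-chloroform-isoamyl alcohol extraction; 2% agarose gel in TAE at 40 V, 4 h; ethidium bromide staining, UV visualisation of ladders.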
In the case of CCCCCCCCCCCCCCCCCC[C@@H](OC(C)=O)C(=O)N[C@@H](COC(C)=O)[C@H](OC(C)=O)[C@@H](CCCCCCCCCCCCCCCCCC)OC(C)=O, the Activity is reported as “Dose-dependent effect”.
In the case of CCCCCCCCCCCCCCCCCC[C@@H](OC(C)=O)[C@@H](OC(C)=O)[C@H](COC(C)=O)NC(=O)[C@@H](OC(C)=O)[C@H](CCCCCCCCCCCCCCCCC)OC(C)=O, the Activity is reported as “Dose-dependent effect”.
For CCCCCCCCCCCCCCCCCC[C@@H](OC(C)=O)[C@@H](OC(C)=O)[C@H](COC(C)=O)NC(=O)[C@H](OC(C)=O)[C@@H](CCCCCCCCCCCCCCCCC)OC(C)=O, the Activity was “Dose-dependent effect”.
In the case of CCCCCCCCCCCCCCCCCC[C@@H](OC(C)=O)[C@@H](OC(C)=O)[C@H](COC(C)=O)NC(=O)[C@@H](OC(C)=O)[C@@H](CCCCCCCCCCCCCCCCC)OC(C)=O, the Activity is reported as “Dose-dependent effect”.
CCCCCCCCCCCCCCCCCC[C@@H](OC(C)=O)[C@@H](OC(C)=O)[C@H](COC(C)=O)NC(=O)[C@H](OC(C)=O)[C@H](CCCCCCCCCCCCCCCCC)OC(C)=O was tested, and the Activity was “Dose-dependent effect”.

Each compound was assayed on SK-MEL-1 (assay: Antiproliferative activity against human SK-MEL-1 cells by MTT assay).
Format: functional, cell-based
Outline: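 SK-MEL-1 in RPMI 1640 + 10% heat-inactivated FBS, 37 °C, 5% CO2; resuspended in fresh medium 24 h before treatment. 1 × 10^4 exponentially growing cells exposed 72 h at 37 °C to graded concentrations (10 mM ethanol/dodecane 49:1 stocks; final solvent ≤0.5%, vehicle controls). MTT; OD 570 nm vs control; IC50 by curve fitting; two independent experiments, triplicate determinations.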
CCCCCCCCCCCCCCCCCC[C@@H](OC(C)=O)C(=O)N[C@@H](COC(C)=O)[C@H](OC(C)=O)[C@@H](CCCCCCCCCCCCCCCCCC)OC(C)=O gave an IC50 of 7.7 µM.
For CCCCCCCCCCCCCCCCCC[C@@H](OC(C)=O)[C@@H](OC(C)=O)[C@H](COC(C)=O)NC(=O)[C@@H](OC(C)=O)[C@H](CCCCCCCCCCCCCCCCC)OC(C)=O, the IC50 was 10.2 µM.
Compound CCCCCCCCCCCCCCCCCC[C@@H](OC(C)=O)[C@@H](OC(C)=O)[C@H](COC(C)=O)NC(=O)[C@H](OC(C)=O)[C@@H](CCCCCCCCCCCCCCCCC)OC(C)=O has an IC50 of 5.6 µM.
In the case of CCCCCCCCCCCCCCCCCC[C@@H](OC(C)=O)[C@@H](OC(C)=O)[C@H](COC(C)=O)NC(=O)[C@@H](OC(C)=O)[C@@H](CCCCCCCCCCCCCCCCC)OC(C)=O, the IC50 is reported as 3.9 µM.
Compound CCCCCCCCCCCCCCCCCC[C@@H](OC(C)=O)[C@@H](OC(C)=O)[C@H](COC(C)=O)NC(=O)[C@H](OC(C)=O)[C@H](CCCCCCCCCCCCCCCCC)OC(C)=O has an IC50 of 7.1 µM.

Each compound was assayed on SK-MEL-1 (assay: Apoptotic activity in human SK-MEL-1 cells measured as procaspase 9 cleavage by Western blot analysis).
Format: functional, cell-based
Outline: (§1)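 Western blot for procaspase-8 and -9 in SK-MEL-1 cells cultured with 10 µM or 30 µM ceramides and harvested at 12 h.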
With CCCCCCCCCCCCCCCCCC[C@@H](OC(C)=O)C(=O)N[C@@H](COC(C)=O)[C@H](OC(C)=O)[C@@H](CCCCCCCCCCCCCCCCCC)OC(C)=O the Activity was “Active”.
CCCCCCCCCCCCCCCCCC[C@@H](OC(C)=O)[C@@H](OC(C)=O)[C@H](COC(C)=O)NC(=O)[C@@H](OC(C)=O)[C@H](CCCCCCCCCCCCCCCCC)OC(C)=O was tested, and the Activity was “Active”.
For CCCCCCCCCCCCCCCCCC[C@@H](OC(C)=O)[C@@H](OC(C)=O)[C@H](COC(C)=O)NC(=O)[C@H](OC(C)=O)[C@@H](CCCCCCCCCCCCCCCCC)OC(C)=O, the Activity was “Active”.
With CCCCCCCCCCCCCCCCCC[C@@H](OC(C)=O)[C@@H](OC(C)=O)[C@H](COC(C)=O)NC(=O)[C@@H](OC(C)=O)[C@@H](CCCCCCCCCCCCCCCCC)OC(C)=O the Activity was “Active”.
CCCCCCCCCCCCCCCCCC[C@@H](OC(C)=O)[C@@H](OC(C)=O)[C@H](COC(C)=O)NC(=O)[C@H](OC(C)=O)[C@H](CCCCCCCCCCCCCCCCC)OC(C)=O was tested, and the Activity was “Active”.

The compounds below were run on SK-MEL-1 (assay: Apoptotic activity in human SK-MEL-1 cells measured as procaspase 8 cleavage by Western blot analysis).
Format: functional, cell-based
Outline: as §1
For CCCCCCCCCCCCCCCCCC[C@@H](OC(C)=O)C(=O)N[C@@H](COC(C)=O)[C@H](OC(C)=O)[C@@H](CCCCCCCCCCCCCCCCCC)OC(C)=O, the Activity was “Active”.
In the case of CCCCCCCCCCCCCCCCCC[C@@H](OC(C)=O)[C@@H](OC(C)=O)[C@H](COC(C)=O)NC(=O)[C@@H](OC(C)=O)[C@H](CCCCCCCCCCCCCCCCC)OC(C)=O, the Activity is reported as “Active”.
In the case of CCCCCCCCCCCCCCCCCC[C@@H](OC(C)=O)[C@@H](OC(C)=O)[C@H](COC(C)=O)NC(=O)[C@H](OC(C)=O)[C@@H](CCCCCCCCCCCCCCCCC)OC(C)=O, the Activity is reported as “Active”.
With CCCCCCCCCCCCCCCCCC[C@@H](OC(C)=O)[C@@H](OC(C)=O)[C@H](COC(C)=O)NC(=O)[C@@H](OC(C)=O)[C@@H](CCCCCCCCCCCCCCCCC)OC(C)=O the Activity was “Active”.
CCCCCCCCCCCCCCCCCC[C@@H](OC(C)=O)[C@@H](OC(C)=O)[C@H](COC(C)=O)NC(=O)[C@H](OC(C)=O)[C@H](CCCCCCCCCCCCCCCCC)OC(C)=O was tested, and the Activity was “Active”.

Each compound was assayed on SK-MEL-1 (assay: Apoptotic activity in human SK-MEL-1 cells measured as induction of poly ADP-ribose polymerase cleavage by Western blot analysis).
Format: functional, cell-based
Outline: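 SK-MEL-1 cells exposed 12 h to 10 µM or 30 µM ceramides; untreated controls. Cells pelleted, washed in ice-cold PBS, lysed; SDS-PAGE and immunoblot with anti-PARP antibody that also detects the 85 kDa cleavage fragment.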
With CCCCCCCCCCCCCCCCCC[C@@H](OC(C)=O)C(=O)N[C@@H](COC(C)=O)[C@H](OC(C)=O)[C@@H](CCCCCCCCCCCCCCCCCC)OC(C)=O the Activity was “Active”.
For CCCCCCCCCCCCCCCCCC[C@@H](OC(C)=O)[C@@H](OC(C)=O)[C@H](COC(C)=O)NC(=O)[C@@H](OC(C)=O)[C@H](CCCCCCCCCCCCCCCCC)OC(C)=O, the Activity was “Active”.
With CCCCCCCCCCCCCCCCCC[C@@H](OC(C)=O)[C@@H](OC(C)=O)[C@H](COC(C)=O)NC(=O)[C@H](OC(C)=O)[C@@H](CCCCCCCCCCCCCCCCC)OC(C)=O the Activity was “Active”.
In the case of CCCCCCCCCCCCCCCCCC[C@@H](OC(C)=O)[C@@H](OC(C)=O)[C@H](COC(C)=O)NC(=O)[C@@H](OC(C)=O)[C@@H](CCCCCCCCCCCCCCCCC)OC(C)=O, the Activity is reported as “Active”.
In the case of CCCCCCCCCCCCCCCCCC[C@@H](OC(C)=O)[C@@H](OC(C)=O)[C@H](COC(C)=O)NC(=O)[C@H](OC(C)=O)[C@H](CCCCCCCCCCCCCCCCC)OC(C)=O, the Activity is reported as “Active”.
